Laboratory results as given in ChEMBL document CHEMBL1949509, “Fluorinated dual antithrombotic compounds based on 1,4-benzoxazine scaffold” (Eur J Med Chem, 2012).
pIC50, pKi: −log10 of the molar value.

Tests used:
Prothrombin = Prothrombin (Homo sapiens, UniProt P00734)
Integrin alpha-V/beta-3 = Integrin alpha-V/beta-3 (Homo sapiens, UniProt P05106+P06756); assay: Displacement of biotinylated fibrinogen from human […] receptor after 2 hrs by chemiluminescence assay; assay type: protein-complex assay
Chain of Integrin alpha-V/beta-3 (P05106 27-788 limits assumed): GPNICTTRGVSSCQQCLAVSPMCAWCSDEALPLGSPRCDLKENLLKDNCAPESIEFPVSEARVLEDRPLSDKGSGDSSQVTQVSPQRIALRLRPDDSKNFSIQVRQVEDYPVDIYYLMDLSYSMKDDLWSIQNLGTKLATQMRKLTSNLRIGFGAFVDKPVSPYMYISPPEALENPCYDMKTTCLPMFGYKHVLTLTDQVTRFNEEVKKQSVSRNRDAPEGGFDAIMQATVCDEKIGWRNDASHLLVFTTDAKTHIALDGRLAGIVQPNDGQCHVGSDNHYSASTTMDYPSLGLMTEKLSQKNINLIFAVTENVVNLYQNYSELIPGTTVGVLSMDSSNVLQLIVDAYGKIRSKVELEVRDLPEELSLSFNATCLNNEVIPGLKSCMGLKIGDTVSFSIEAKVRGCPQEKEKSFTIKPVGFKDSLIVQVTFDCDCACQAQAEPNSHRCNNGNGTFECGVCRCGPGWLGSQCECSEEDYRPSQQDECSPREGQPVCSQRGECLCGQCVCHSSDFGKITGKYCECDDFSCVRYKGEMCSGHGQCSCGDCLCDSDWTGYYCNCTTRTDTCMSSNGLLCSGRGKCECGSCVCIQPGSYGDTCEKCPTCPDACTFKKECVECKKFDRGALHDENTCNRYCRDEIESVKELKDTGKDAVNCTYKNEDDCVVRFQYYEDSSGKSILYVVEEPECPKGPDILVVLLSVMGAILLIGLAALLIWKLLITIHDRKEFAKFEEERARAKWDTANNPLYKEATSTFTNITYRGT
Chain of Integrin alpha-V/beta-3 (P06756 31-889 limits assumed): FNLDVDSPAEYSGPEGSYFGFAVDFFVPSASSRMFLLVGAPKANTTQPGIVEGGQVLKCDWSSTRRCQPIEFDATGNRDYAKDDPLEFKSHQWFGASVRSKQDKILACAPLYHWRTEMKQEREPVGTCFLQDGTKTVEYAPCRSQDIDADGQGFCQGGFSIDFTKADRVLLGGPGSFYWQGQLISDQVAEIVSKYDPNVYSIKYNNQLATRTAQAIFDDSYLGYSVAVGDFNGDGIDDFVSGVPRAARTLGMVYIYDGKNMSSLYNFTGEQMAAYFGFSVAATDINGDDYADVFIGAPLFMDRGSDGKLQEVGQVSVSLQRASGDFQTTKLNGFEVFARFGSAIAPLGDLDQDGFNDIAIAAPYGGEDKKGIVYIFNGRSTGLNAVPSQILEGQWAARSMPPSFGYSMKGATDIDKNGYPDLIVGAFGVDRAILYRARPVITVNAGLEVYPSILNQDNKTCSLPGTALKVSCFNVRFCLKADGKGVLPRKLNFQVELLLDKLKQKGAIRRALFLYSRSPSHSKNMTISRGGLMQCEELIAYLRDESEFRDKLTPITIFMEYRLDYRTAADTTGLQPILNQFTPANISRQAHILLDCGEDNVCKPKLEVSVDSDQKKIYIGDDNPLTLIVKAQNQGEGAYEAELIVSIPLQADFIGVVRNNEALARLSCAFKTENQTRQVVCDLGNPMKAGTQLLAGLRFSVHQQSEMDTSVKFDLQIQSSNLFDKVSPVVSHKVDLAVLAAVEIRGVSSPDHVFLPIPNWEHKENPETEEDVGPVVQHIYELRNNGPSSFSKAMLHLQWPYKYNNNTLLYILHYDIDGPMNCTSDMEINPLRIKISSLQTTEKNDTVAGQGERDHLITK
Chain of Integrin alpha-V/beta-3 (P06756 891-1048 limits assumed): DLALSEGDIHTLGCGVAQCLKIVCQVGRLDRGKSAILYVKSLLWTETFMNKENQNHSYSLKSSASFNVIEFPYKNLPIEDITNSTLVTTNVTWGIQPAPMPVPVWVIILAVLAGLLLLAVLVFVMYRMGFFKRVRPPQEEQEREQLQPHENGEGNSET

[1] = molecular target: Integrin alpha-IIb/beta-3 (Homo sapiens, UniProt P05106+P08514); assay: Displacement of biotinylated fibrinogen from human alpha2b-beta3 receptor after 2 hrs by chemiluminescence assay; assay type: protein-complex assay
Chain of Integrin alpha-IIb/beta-3 (P05106 27-788 limits assumed): as the sequence (P05106 27-788 limits assumed) above
Chain of Integrin alpha-IIb/beta-3 (P08514 32-887 limits assumed): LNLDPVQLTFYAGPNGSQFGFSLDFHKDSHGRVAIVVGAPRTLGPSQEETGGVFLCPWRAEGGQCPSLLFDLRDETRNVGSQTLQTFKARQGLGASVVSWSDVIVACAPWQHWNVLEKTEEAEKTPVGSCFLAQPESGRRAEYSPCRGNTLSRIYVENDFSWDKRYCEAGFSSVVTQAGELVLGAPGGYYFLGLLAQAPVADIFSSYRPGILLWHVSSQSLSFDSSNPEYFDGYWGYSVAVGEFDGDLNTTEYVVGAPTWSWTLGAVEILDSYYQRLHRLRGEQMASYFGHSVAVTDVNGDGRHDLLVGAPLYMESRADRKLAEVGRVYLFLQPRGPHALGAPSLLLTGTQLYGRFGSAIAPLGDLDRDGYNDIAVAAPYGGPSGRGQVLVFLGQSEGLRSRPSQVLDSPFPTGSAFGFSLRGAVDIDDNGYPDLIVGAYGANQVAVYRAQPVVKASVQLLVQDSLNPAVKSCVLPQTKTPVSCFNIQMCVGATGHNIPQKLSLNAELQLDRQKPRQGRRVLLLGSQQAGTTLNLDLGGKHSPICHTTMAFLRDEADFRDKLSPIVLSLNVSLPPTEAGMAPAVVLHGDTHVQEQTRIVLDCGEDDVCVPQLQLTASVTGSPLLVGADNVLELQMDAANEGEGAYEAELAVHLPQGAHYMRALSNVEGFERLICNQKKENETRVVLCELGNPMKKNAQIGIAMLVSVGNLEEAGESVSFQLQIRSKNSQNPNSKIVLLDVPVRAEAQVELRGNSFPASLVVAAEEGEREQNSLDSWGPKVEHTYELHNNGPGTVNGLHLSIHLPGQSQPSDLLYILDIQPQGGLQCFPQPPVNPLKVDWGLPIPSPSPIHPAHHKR
Chain of Integrin alpha-IIb/beta-3 (P08514 891-1039 limits assumed): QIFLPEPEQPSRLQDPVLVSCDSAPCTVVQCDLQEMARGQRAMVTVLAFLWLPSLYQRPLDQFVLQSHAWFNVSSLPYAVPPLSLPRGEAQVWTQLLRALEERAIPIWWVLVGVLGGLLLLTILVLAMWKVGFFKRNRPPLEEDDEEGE

Coagulation factor X = Coagulation factor X (Homo sapiens, UniProt P00742); assay: Inhibition of factor 10a using S-2222 as substrate preincubated for 15 mins prior substrate addition measured for every 10 secs by spectrophotometry
Chain of Coagulation factor X (P00742 41-179 limits assumed): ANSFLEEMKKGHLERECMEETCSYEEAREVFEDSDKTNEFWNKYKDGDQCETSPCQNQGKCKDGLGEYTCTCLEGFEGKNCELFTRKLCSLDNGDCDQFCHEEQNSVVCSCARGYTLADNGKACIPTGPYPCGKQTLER
Chain of Coagulation factor X (P00742 235-488 limits assumed): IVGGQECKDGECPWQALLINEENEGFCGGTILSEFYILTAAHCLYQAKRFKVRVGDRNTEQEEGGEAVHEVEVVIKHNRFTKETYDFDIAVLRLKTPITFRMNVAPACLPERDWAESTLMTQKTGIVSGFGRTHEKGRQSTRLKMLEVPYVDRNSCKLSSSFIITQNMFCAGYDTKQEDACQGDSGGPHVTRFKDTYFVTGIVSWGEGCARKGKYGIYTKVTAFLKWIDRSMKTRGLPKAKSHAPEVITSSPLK
Outline: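 Amidolytic chromogenic assay. Factor Xa at 1 mBAEEE/mL final with S-2222 at […] final. Inhibitor at three concentrations, diluted from 10 mmol/L DMSO stock, preincubated with enzyme in HBSA buffer for 15 min at 25 °C. A405 read every 10 s. Run in triplicate. Ki by Cheng–Prusoff from initial linear rates, averaged over concentration combinations.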

[2] = Selectivity ratio of Ki for trypsin to Ki for thrombin
Outline: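 Trypsin at 0.5 nkat/mL with S-2222 at 50 and 100; thrombin at 0.5 NIH E/mL with S-2238 at […]. Triplicates, three inhibitor concentrations.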

[3] = Selectivity ratio of Ki for factor 10a to Ki for thrombin
Outline: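 Factor Xa at 1 mBAEEE/mL with S-2222 at 100 and 200; thrombin at 0.5 NIH E/mL with S-2238 at […]. Triplicates, three inhibitor concentrations.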

| SMILES | pKi (Prothrombin) | pIC50 (Integrin alpha-V/beta-3) | pIC50 [1] | pKi (Coagulation factor X) | Ratio Ki [2] | Ratio Ki [3] |
| --- | --- | --- | --- | --- | --- | --- |
| CN1CC(C)(COc2ccc(C(=N)N)cc2)Oc2ccc(N(CC(=O)O)Cc3cc(F)cc(F)c3)cc21 (configuration not stated) | 6.12 | < 4.00 | 5.60 | 5.01 |  |  |
| CN1CC(C)(COc2ccc(C(=N)N)cc2)Oc2cc(N(CC(=O)O)Cc3cccc(F)c3)ccc21 (configuration not stated) | 6.49 | < 4.00 | 4.22 | 5.18 | 5 |  |
| CN1CC(C)(COc2ccc(C(=N)N)cc2)Oc2ccc(N(CC(=O)O)Cc3ccc(F)cc3)cc21 (configuration not stated) | 6.12 | < 4.00 | 5.70 | 5.11 |  |  |
| CN1CC(C)(COc2ccc(C(=N)N)cc2)Oc2cc(N(Cc3cccc(F)c3)C(=O)C(=O)O)ccc21 (configuration not stated) |  | < 4.00 | 4.48 | 5.39 |  |  |
| CCOC(=O)CN(Cc1cccc(F)c1)c1ccc2c(c1)OC(C)(COc1ccc(C(=N)N)cc1)CN2C (configuration not stated) |  | < 4.00 | < 4.00 | 5.92 |  |  |
| CCOC(=O)C(=O)N(Cc1ccccc1)c1ccc2c(c1)N(C)CC(C)(COc1ccc(C(=N)N)cc1)O2 (configuration not stated) |  | < 4.00 | 4.31 |  |  |  |
| CN1CC(C)(COc2ccc(C(=N)N)cc2)Oc2ccc(N(Cc3cccc(F)c3)C(=O)C(=O)O)cc21 (configuration not stated) |  | < 4.00 | 5.66 | 4.74 |  |  |
| CCOC(=O)C(=O)N(Cc1ccc(F)cc1)c1ccc2c(c1)N(C)CC(C)(COc1ccc(C(=N)N)cc1)O2 (configuration not stated) |  | < 4.00 | < 5.00 | 5.26 |  |  |
| CCOC(=O)CN(Cc1cccc(F)c1)c1ccc2c(c1)N(C)CC(C)(COc1ccc(C(=N)N)cc1)O2 (configuration not stated) | 6.10 | < 4.00 | < 4.00 | 5.17 |  |  |
| CN1CC(C)(COc2ccc(C(=N)N)cc2)Oc2cc(N(Cc3ccc(F)cc3)C(=O)C(=O)O)ccc21 (configuration not stated) |  | < 4.00 | 4.47 | 5.11 |  |  |
| CN1CC(C)(COc2ccc(C(=N)N)cc2)Oc2ccc(N(Cc3ccccc3)C(=O)C(=O)O)cc21 (configuration not stated) |  | < 4.00 | 5.55 |  |  |  |
| CN1CC(C)(COc2ccc(C(=N)N)cc2)Oc2cc(N(Cc3ccc(F)c(F)c3)C(=O)C(=O)O)ccc21 (configuration not stated) |  | < 4.00 | 4.51 | 5.44 |  |  |
| CN1CC(C)(COc2ccc(C(=N)N)cc2)Oc2cc(N(CC(=O)O)Cc3ccc(F)c(F)c3)ccc21 (configuration not stated) | 6.09 | < 4.00 | 4.10 | 5.36 | 1.6 | 5.4 |
| CCOC(=O)C(=O)N(Cc1cccc(F)c1)c1ccc2c(c1)N(C)CC(C)(COc1ccc(C(=N)N)cc1)O2 (configuration not stated) |  | < 4.00 | < 4.00 | 5.31 |  |  |
| CCOC(=O)C(=O)N(Cc1ccccc1)c1ccc2c(c1)OC(C)(COc1ccc(C(=N)N)cc1)CN2C (configuration not stated) |  | < 4.00 | 4.28 |  |  |  |
| CCOC(=O)CN(Cc1cc(F)cc(F)c1)c1ccc2c(c1)OC(C)(COc1ccc(C(=N)N)cc1)CN2C (configuration not stated) |  | < 4.00 | < 4.00 | 4.82 |  |  |
| CN1CC(C)(COc2ccc(C(=N)N)cc2)Oc2cc(N(CC(=O)O)Cc3ccc(F)cc3)ccc21 (configuration not stated) | 6.62 | < 4.00 | 4.31 | 5.25 |  |  |
| CCOC(=O)CN(Cc1ccc(F)cc1)c1ccc2c(c1)OC(C)(COc1ccc(C(=N)N)cc1)CN2C (configuration not stated) | 6.44 | < 4.00 | < 4.00 | 5.80 |  |  |
| CCOC(=O)CN(Cc1ccccc1)c1ccc2c(c1)N(C)CC(C)(COc1ccc(C(=N)N)cc1)O2 (configuration not stated) |  | < 4.00 | 4.27 |  |  |  |

| SMILES | pKi (Prothrombin) | pIC50 (Integrin alpha-V/beta-3) | pIC50 [1] | pKi (Coagulation factor X) | Ratio Ki [2] | Ratio Ki [3] |
| --- | --- | --- | --- | --- | --- | --- |
| CCOC(=O)C(=O)N(Cc1ccc(F)c(F)c1)c1ccc2c(c1)N(C)CC(C)(COc1ccc(C(=N)N)cc1)O2 (configuration not stated) |  | < 4.00 | < 4.00 | 5.33 |  |  |
| CN1CC(C)(COc2ccc(C(=N)N)cc2)Oc2cc(N(CC(=O)O)Cc3cc(F)cc(F)c3)ccc21 (configuration not stated) | 6.70 | < 4.00 | 4.35 | 5.40 | 6.5 | 20 |
| CN1CC(C)(COc2ccc(C(=N)N)cc2)Oc2ccc(N(Cc3ccc(F)cc3)C(=O)C(=O)O)cc21 (configuration not stated) |  | < 4.00 | 5.74 | 4.79 |  |  |
| CCOC(=O)C(=O)N(Cc1ccc(F)cc1)c1ccc2c(c1)OC(C)(COc1ccc(C(=N)N)cc1)CN2C (configuration not stated) | 7.64 | < 4.00 | < 4.00 | 5.55 |  |  |
| CCOC(=O)C(=O)N(Cc1cc(F)cc(F)c1)c1ccc2c(c1)N(C)CC(C)(COc1ccc(C(=N)N)cc1)O2 (configuration not stated) |  | < 4.00 | < 4.00 | 5.22 |  |  |
| CN1CC(C)(COc2ccc(C(=N)N)cc2)Oc2ccc(N(CC(=O)O)Cc3ccc(F)c(F)c3)cc21 (configuration not stated) | 6.48 | < 4.00 | 5.96 | 5.19 | 1.7 | 20 |
| CCOC(=O)C(=O)N(Cc1cc(F)cc(F)c1)c1ccc2c(c1)OC(C)(COc1ccc(C(=N)N)cc1)CN2C (configuration not stated) | 7.74 | < 4.00 | < 4.00 | 6.10 |  |  |
| CN1CC(C)(COc2ccc(C(=N)N)cc2)Oc2ccc(N(Cc3cc(F)cc(F)c3)C(=O)C(=O)O)cc21 (configuration not stated) |  | < 4.00 | 5.47 | 4.85 |  |  |
| CCOC(=O)C(=O)N(Cc1cccc(F)c1)c1ccc2c(c1)OC(C)(COc1ccc(C(=N)N)cc1)CN2C (configuration not stated) | 7.72 | < 4.00 | < 4.00 | 5.80 |  |  |
| CCOC(=O)CN(Cc1ccc(F)c(F)c1)c1ccc2c(c1)N(C)CC(C)(COc1ccc(C(=N)N)cc1)O2 (configuration not stated) | 6.08 | < 4.00 | < 4.00 | 5.10 |  |  |
| CN1CC(C)(COc2ccc(C(=N)N)cc2)Oc2ccc(N(Cc3ccc(F)c(F)c3)C(=O)C(=O)O)cc21 (configuration not stated) |  | < 4.00 | 5.60 | 4.85 |  |  |
| CN1CC(C)(COc2ccc(C(=N)N)cc2)Oc2cc(N(Cc3cc(F)cc(F)c3)C(=O)C(=O)O)ccc21 (configuration not stated) |  | < 4.00 | 4.51 | 5.80 |  |  |
| CCOC(=O)C(=O)N(Cc1ccc(F)c(F)c1)c1ccc2c(c1)OC(C)(COc1ccc(C(=N)N)cc1)CN2C (configuration not stated) | 7.55 | < 4.00 | < 4.00 | 5.80 |  |  |
| CCOC(=O)CN(Cc1ccc(F)cc1)c1ccc2c(c1)N(C)CC(C)(COc1ccc(C(=N)N)cc1)O2 (configuration not stated) | 6.14 | < 4.00 | < 4.00 | 5.18 |  |  |
| CN1CC(C)(COc2ccc(C(=N)N)cc2)Oc2ccc(N(CC(=O)O)Cc3cccc(F)c3)cc21 (configuration not stated) | 6.17 | < 4.00 | 5.82 | 5.12 |  |  |
| CCOC(=O)CN(Cc1ccccc1)c1ccc2c(c1)OC(C)(COc1ccc(C(=N)N)cc1)CN2C (configuration not stated) | 6.49 | < 4.00 | 4.55 |  |  |  |
| CCOC(=O)CN(Cc1cc(F)cc(F)c1)c1ccc2c(c1)N(C)CC(C)(COc1ccc(C(=N)N)cc1)O2 (configuration not stated) |  | < 4.00 | < 4.00 | 5.01 |  |  |
| CCOC(=O)CN(Cc1ccc(F)c(F)c1)c1ccc2c(c1)OC(C)(COc1ccc(C(=N)N)cc1)CN2C (configuration not stated) |  | < 4.00 | < 4.00 | 5.82 |  |  |
| CN1CC(C)(COc2ccc(C(=N)N)cc2)Oc2cc(N(Cc3ccccc3)C(=O)C(=O)O)ccc21 (configuration not stated) |  | < 4.00 | 4.41 |  |  |  |
